The text below walks through data of ChEMBL document CHEMBL4316652, “Kenalactams A-E, Polyene Macrolactams Isolated from Nocardiopsis CG3” (J Nat Prod, 2019).

By MIC is commonly meant the least concentration at which growth counts as inhibited. As usually defined, the IC50 is the midpoint of a concentration-inhibition curve.

In brackets after ≈: the same amount, converted by molar mass. Activity calls are given as the source filed them. The calls are words filed in the database; no cut-off is given here.

In test [1] the test system is Candida albicans. The test is described as follows: Antifungal activity against Candida albicans DSM 1665 by serial dilution method. Format: functional. The essentials: (§1)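 Fungi were tested by serial dilution in MYG medium (1.0% phytone peptone, 1.0% glucose, 50 mM HEPES, pH 7.0). The top well held 67 μg/mL final, from a 1 mg/mL stock. Methanol served as negative control. The MIC was recorded.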

Test [2] deals with Hepatitis C virus. The test is described as follows: Antiviral activity against HCV JC1 infected in human Huh7.5 cells assessed as reduction in viral infection treated for 4 hrs followed by compound washout and measured after 3 days by luciferase reporter gene assay. Format: functional, organism-based. The settings on record: Hepacivirus hominis. The essentials:
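Huh-7.5 cells were electroporated with the Luc-Jc1 reporter virus in the presence of compound. After 4 h the inoculum was removed, and the monolayers were washed three times with PBS and given fresh compound-free medium. Cells were lysed at 3 days for luciferase read-out. Runs were in duplicate, reported as mean and standard deviation.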

In test [3] the test system is Escherichia coli. The experiment in a line: Antibacterial activity against Escherichia coli DSM1116 by serial dilution method. The format is functional.
Test [4] deals with Mucor hiemalis. The experiment in a line: Antifungal activity against Mucor hiemalis DSM 2656 by serial dilution method. The format is functional. Summed up:
as §1

Test [5] has as its system Bacillus subtilis. The test is described as follows: Antibacterial activity against Bacillus subtilis DSM10 by serial dilution method. Format: functional.
Test [6] concerns L929. The experiment in a line: Cytotoxicity against mouse L929 cells measured after 5 days by MTT assay. The format is cell-based. A general note: Tetrazolium assays rely on reduction of a dye to a coloured formazan, in cell work by metabolically active cells.
Test [7] deals with KB 3-1. The experiment in a line: Cytotoxicity against human KB3-1 cells measured after 5 days by MTT assay. The format is functional, cell-based.
Test [8] relates to Staphylococcus aureus. The test is described as follows: Antibacterial activity against Staphylococcus aureus Newman by serial dilution method. The format is functional.
Test [9] relates to MCF7. The test is described as follows: Cytotoxicity against human MCF7 cells measured after 5 days by MTT assay. The settings on record: MCF7, 120 h. The format is functional, cell-based.
Test [10] concerns PC-3. The experiment in a line: Cytotoxicity against human PC3 cells measured after 5 days by MTT assay. The format is functional, cell-based. The settings on record: PC-3, 120 h.
Test [11] deals with SK-OV-3. The experiment in a line: Cytotoxicity against human SKOV3 cells measured after 5 days by MTT assay. Format: functional, cell-based. The settings on record: SK-OV-3, 120 h.
The subject of test [12] is A549. The experiment in a line: Cytotoxicity against human A549 cells measured after 5 days by MTT assay. The format is functional, cell-based. The settings on record: A549, 120 h.
Test [13] deals with Trypanosoma brucei. The test is described as follows: Antimicrobial activity against Trypanosoma brucei. Format: functional.
Test [14] relates to Candida albicans. The experiment in a line: Antifungal activity against amphotericin B-resistant Candida albicans. The format is functional. Summed up:
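Broth serial dilution MIC in 96-well plates using MYG medium for fungi (1.0% phytone peptone, 1.0% glucose, 50 mM HEPES, pH 7.0). Compounds were added as 20 µL aliquots of a 1 mg/mL stock, giving 67 μg/mL final in the first well. Methanol served as negative control.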

Where [15] appears, read: Mus musculus, L929, 120 h, read-out: IC50.
Where [16] appears, read: Homo sapiens, KB 3-1, 120 h, read-out: IC50.

With `C/C1=C/C=C/C(C)=C/C=C/C=C\C=C/[C@H](C)CNC(=O)/C(C)=C/C=C/C(C)=C/C=C/C=C\C=C/[C@H](C)CNC1=O`, the MIC entry in test [1], in test [3], in test [4] and in test [5] was “inactive” in each case. Moreover, the outcome in [2] was Active.

`CC1=C/[C@H](O)[C@H](O)\C=C/C=C/C=C/C=C\C=C/[C@H](C)CNC(=O)/C=C/C=C/1`: the IC50 entry in [6] (l929) was “Non-Toxic”; in test [7] (kb 3-1), “Not Active”.

Take `C\C1=C/C=C/C=C/C=C\C=C/[C@H](C)CNC(=O)/C(C)=C/C=C/C=C/C=C\C=C/[C@H](C)CNC1=O`: the MIC in test [8], in test [1] and in test [4] was 66.7 µg/mL (≈ 145 µM) in each case. The concentration for half-maximal inhibition (IC50) in [6] (setting [15]) was determined as 32.8 µM; in test [7] (setting [16]) it was 6.8 µM; in test [9] it was 16.4 µM; in [10], 6.3 µM; in test [11], 14.2 µM; in test [12], 16.3 µM. Further, the result in test [2] was Active. The MIC result in test [3] and in test [5] was “inactive” each time.

Take NYSTATIN: the MIC came to 8.8 µg/mL in test [1] and 4.16 µg/mL in test [4].

`CC1=C/[C@H](O)[C@H](O)\C=C/C=C/C=C/C=C\C=C/[C@H](C)CNC(=O)\C=C/C=C/1`: the MIC result in test [8], in test [1], in test [3], in [4] and in test [5] was “inactive” in each case. In [2], the result was inactive.

Take `CN(C)[C@@H]1C(O)=C(C(N)=O)C(=O)[C@@]2(O)C(O)=C3C(=O)c4c(O)cccc4[C@@](C)(O)[C@H]3[C@H](O)[C@@H]12` [OXYTETRACYCLINE]: the MIC in test [8] was determined as 0.05 µg/mL (≈ 0.109 µM); in test [3], 1.66 µg/mL (≈ 3.61 µM); in test [5] it was 2.08 µg/mL (≈ 4.52 µM).

Compound `CC1=C\C=C\C=C\C=C/C=C\[C@H](C)CNC(=O)/C(C)=C/C=C/C=C/C=C\C=C/[C@H](C)CNC(=O)\C(C)=C\1` returned an MIC in [8] of 16.7 µg/mL (≈ 33.5 µM). For the same compound, the IC50 in [6] (setting [15]) was 42.2 µM; in test [7] (setting [16]), 5.4 µM; in test [9], 18.1 µM; in test [10], 5 µM; in test [11], 10 µM; in [12] it was 32.1 µM. Besides, the MIC result in test [1], in [3], in test [4] and in test [5] was “inactive” in each case. For the same compound, in test [2], the outcome was Active.

Turning to `CC1=C\C=C\C[C@H](C)NC(=O)/C=C/C=C/C=C/[C@H](C)[C@@H](O)[C@H](O)[C@@H](O)C[C@@H](O)/C=C\C=C\C(C)=C\1`, in test [13], the MIC stood at 0.8 µM (≈ 0.387 µg/mL).

`CC1=C\C=C\C=C/C=C\[C@H](C)CNC(=O)/C(C)=C/C=C/C(C)=C/C=C/C=C\C=C/[C@H](C)CNC(=O)\C(C)=C\C=C\1` returned a minimum inhibitory concentration (MIC) in test [8] of 66.7 µg/mL (≈ 124 µM). The IC50 entry in test [6] (l929) is “Non-Toxic”; in test [7] (setting [16]), 2.4 µM; in test [10], 2.1 µM; in [11] it was 5.5 µM; in test [12], 6.5 µM.

`C/C(=C\c1csc(C)n1)[C@@H]1C[C@@H]2O[C@]2(C)CCC[C@H](C)[C@H](O)[C@@H](C)C(=O)C(C)(C)[C@@H](O)CC(=O)O1` [PATUPILONE]: the IC50 in [6] (setting [15]) is 0.00075 µM; in test [7] (setting [16]), 5.3e-05 µM; in test [9], 7.4e-05 µM; in test [10], 0.0022 µM; in test [11], 0.00024 µM; in [12] it was 0.004 µM.

As to `CC1=C\C=C\C=C\C(C)CNC(=O)/C=C(O)/C=C/C(C)=C/C=C/C(O)C(O)C(O)C(=O)/C=C\C=C\1` (stereo unspecified), inhibition of growth in test [14] (MIC) required 4 µg/mL (≈ 8.31 µM).
